Measured values published in ChEMBL document CHEMBL1141613, “Conception of myeloperoxidase inhibitors derived from flufenamic acid by computational docking and structure modification” (Bioorg Med Chem, 2008).
pIC50: −log10 of the molar value.

Assays:
[1] = Hypochlorous acid scavenging activity at 0.5 uM by taurine assay; assay type: functional
Method in brief: (§1)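 No enzyme; HOCl (60 μM) added to pH 7.4 phosphate buffer (10 mM phosphate/300 mM NaCl) with taurine (15 mM) and compound (0.5, 1, 2, 4 μM) at 37 °C. Catalase added after 5 min. Taurine chloramine quantified with 0.45 mM TNB.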

[2] = Hypochlorous acid scavenging activity at 1 uM by taurine assay; assay type: functional; method in brief: as §1
[3] = Hypochlorous acid scavenging activity at 2 uM by taurine assay; assay type: functional; method in brief: as §1
[4] = Hypochlorous acid scavenging activity at 4 uM by taurine assay; assay type: functional; method in brief: as §1
[5] = LDL oxidation at 300 uM by ELISA
Myeloperoxidase = molecular target: T1, Myeloperoxidase (Homo sapiens, UniProt P05164); experiment: Inhibition of chlorinating activity of recombinant myeloperoxidase by taurine assay; assay type: single protein format
T1 sequence (P05164 whole entry): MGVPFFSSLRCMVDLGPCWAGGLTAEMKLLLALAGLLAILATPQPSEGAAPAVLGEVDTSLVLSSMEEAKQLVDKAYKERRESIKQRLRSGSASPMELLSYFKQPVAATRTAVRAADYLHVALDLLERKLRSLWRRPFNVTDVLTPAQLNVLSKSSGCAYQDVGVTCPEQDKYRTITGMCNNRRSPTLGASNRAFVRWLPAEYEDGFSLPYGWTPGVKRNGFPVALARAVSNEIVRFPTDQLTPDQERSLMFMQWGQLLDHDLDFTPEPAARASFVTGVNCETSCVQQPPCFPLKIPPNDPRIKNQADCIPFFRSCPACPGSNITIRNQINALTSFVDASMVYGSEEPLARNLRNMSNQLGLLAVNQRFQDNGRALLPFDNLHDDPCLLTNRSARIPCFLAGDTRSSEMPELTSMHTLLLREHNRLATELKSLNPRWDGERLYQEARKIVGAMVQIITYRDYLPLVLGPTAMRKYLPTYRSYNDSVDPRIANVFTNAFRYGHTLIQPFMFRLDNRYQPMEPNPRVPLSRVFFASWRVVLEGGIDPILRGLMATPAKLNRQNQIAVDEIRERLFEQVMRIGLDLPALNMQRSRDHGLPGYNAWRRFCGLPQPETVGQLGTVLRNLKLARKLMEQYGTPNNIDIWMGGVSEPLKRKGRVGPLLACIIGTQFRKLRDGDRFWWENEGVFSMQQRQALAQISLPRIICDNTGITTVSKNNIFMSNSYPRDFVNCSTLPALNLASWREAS
Method in brief: (§2)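 Recombinant MPO (~25 nM) in pH 7.4 phosphate (10 mM)/NaCl 300 mM with taurine (15 mM) and compound (0–20 μM) at 37 °C; started with H2O2 (100 μM), stopped after 5 min with catalase. Taurine chloramine measured with TNB. No inhibitor = 0%, no H2O2 = 100%. At least 3 determinations. IC50 from three-parameter sigmoid fit.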

[6] = molecular target: T2, Myeloperoxidase (Homo sapiens) (UniProt P05164); experiment: Inhibition of chlorinating activity of recombinant myeloperoxidase at 0.5 uM by taurine assay; method in brief: as §2
T2 sequence (whole entry): T1 sequence (P05164 whole entry)

[7] = molecular target: T2, Myeloperoxidase (Homo sapiens); experiment: Inhibition of chlorinating activity of recombinant myeloperoxidase at 1 uM by taurine assay; method in brief: as §2
[8] = molecular target: T2, Myeloperoxidase (Homo sapiens); experiment: Inhibition of chlorinating activity of recombinant myeloperoxidase at 2 uM by taurine assay; method in brief: as §2
[9] = molecular target: T2, Myeloperoxidase (Homo sapiens); experiment: Inhibition of chlorinating activity of recombinant myeloperoxidase at 4 uM by taurine assay; method in brief: as §2
[10] = LDL oxidation at 5 uM by ELISA
[11] = LDL oxidation at 15 uM by ELISA
[12] = LDL oxidation at 30 uM by ELISA

In the case of `O=C(O)c1cc(O)ccc1Nc1cccc(C(F)(F)F)c1`, the Activity [1] was 2%, the Activity [2] was 2% and the Activity [3] was 2.5%. For the same compound, the Activity [4] was 2% and the level, % of control [5] was 53%.
Compound `O=C(O)c1cc(Br)ccc1Nc1cccc(C(F)(F)F)c1` has a pIC50 (Myeloperoxidase) of 5.74, an Activity [1] of 3% and an Activity [2] of 2%. For the same compound, the Activity [3] was 3%, the Activity [4] was 4.9% and the inhibition [6] was 36%. The inhibition [7] was 51%, the inhibition [8] was 65% and the inhibition [9] was 79%. It also gave a level, % of control [5] of 29%.
Compound `Nc1ccc(C(=O)O)c(Nc2cccc(C(F)(F)F)c2)c1` has an Activity [1] of 1%, an Activity [2] of 2% and an Activity [3] of 2%. The Activity [4] was 3%, the level, % of control [10] was 79% and the level, % of control [11] was 70%. It also gave a level, % of control [12] of 56% and a level, % of control [5] of 29%.
`CC(=O)Nc1ccc(C(=O)O)c(Nc2cccc(C(F)(F)F)c2)c1` gave a pIC50 (Myeloperoxidase) of 4.85, an Activity [1] of 1% and an Activity [2] of 2%. The Activity [3] was 2%, the Activity [4] was 1% and the inhibition [6] was 12%. For the same compound, the inhibition [7] was 24%, the inhibition [8] was 33% and the inhibition [9] was 42%. It also gave a level, % of control [10] of 122%, a level, % of control [11] of 86% and a level, % of control [12] of 61%. It also gave a level, % of control [5] of 29%.
With `O=C(O)c1cccc(Nc2cccc(C(F)(F)F)c2)c1C(=O)O` the pIC50 (Myeloperoxidase) was less than 4.00.
`O=C(CCCO)Nc1ccc(C(=O)O)c(Nc2cccc(C(F)(F)F)c2)c1` gave a pIC50 (Myeloperoxidase) of less than 4.00, an Activity [1] of 0% and an Activity [2] of 0%. For the same compound, the Activity [3] was -1%, the Activity [4] was 1% and the inhibition [6] was 8.5%. It also gave an inhibition [7] of 12%, an inhibition [8] of 12.2% and an inhibition [9] of 20%.
In the case of `O=C(O)c1ccc([N+](=O)[O-])cc1Nc1cccc(C(F)(F)F)c1`, the pIC50 (Myeloperoxidase) was 5.30, the Activity [1] was 0% and the Activity [2] was 0%. For the same compound, the Activity [3] was 1%, the Activity [4] was 2% and the inhibition [6] was 29%. It also gave an inhibition [7] of 29%, an inhibition [8] of 43% and an inhibition [9] of 55%. It also gave a level, % of control [10] of 121%, a level, % of control [11] of 143% and a level, % of control [12] of 135%. The level, % of control [5] was 16%.
Work on `O=C(Nc1ccc(C(=O)O)c(Nc2cccc(C(F)(F)F)c2)c1)c1ccccc1` yielded a pIC50 (Myeloperoxidase) of 4.24, an Activity [1] of 1% and an Activity [2] of 0%. The Activity [3] was 0%, the Activity [4] was 2% and the inhibition [6] was 11%. It also gave an inhibition [7] of 15%, an inhibition [8] of 25% and an inhibition [9] of 35%.
With `O=C(O)c1cc(Cl)ccc1Nc1cccc(C(F)(F)F)c1` the pIC50 (Myeloperoxidase) was 5.80, the Activity [1] was 1% and the Activity [2] was 0.4%. It also gave an Activity [3] of 2%, an Activity [4] of 1% and an inhibition [6] of 29%. It also gave an inhibition [7] of 42%, an inhibition [8] of 57% and an inhibition [9] of 74%. The level, % of control [5] was 112%.
Work on `O=C(O)/C=C/C(=O)Nc1ccc(C(=O)O)c(Nc2cccc(C(F)(F)F)c2)c1` yielded a pIC50 (Myeloperoxidase) of less than 4.00, an Activity [1] of -1% and an Activity [2] of -1%. For the same compound, the Activity [3] was 0%, the Activity [4] was 2% and the inhibition [6] was 0.3%. For the same compound, the inhibition [7] was 0.6%, the inhibition [8] was 0.1% and the inhibition [9] was 0.3%.
Work on `O=C(O)c1cc(F)ccc1Nc1cccc(C(F)(F)F)c1` yielded a pIC50 (Myeloperoxidase) of 5.74, an Activity [1] of 3.3% and an Activity [2] of 2%. For the same compound, the Activity [3] was 1.9%, the Activity [4] was 3% and the inhibition [6] was 37%. For the same compound, the inhibition [7] was 49%, the inhibition [8] was 63% and the inhibition [9] was 76%. It also gave a level, % of control [5] of 9%.
`NCCCC(=O)Nc1ccc(C(=O)O)c(Nc2cccc(C(F)(F)F)c2)c1` showed a pIC50 (Myeloperoxidase) of 5.26, an Activity [1] of 1% and an Activity [2] of 2%. For the same compound, the Activity [3] was 2%, the Activity [4] was 1% and the inhibition [6] was 12%. It also gave an inhibition [7] of 21%, an inhibition [8] of 35% and an inhibition [9] of 49%.
Compound `O=C(O)c1ccccc1Nc1cccc(C(F)(F)F)c1` [FLUFENAMIC ACID] has a pIC50 (Myeloperoxidase) of 5.74, an Activity [1] of 2% and an Activity [2] of 1.1%. For the same compound, the Activity [3] was 1.6%, the Activity [4] was 1.7% and the inhibition [6] was 25%. It also gave an inhibition [7] of 40%, an inhibition [8] of 52% and an inhibition [9] of 64%. For the same compound, the level, % of control [10] was 97%, the level, % of control [11] was 82% and the level, % of control [12] was 23%. The level, % of control [5] was 10%.
